Reference: ChEMBL document CHEMBL1135435, “Synthesis and pharmacological evaluation of 5-(4-biphenyl)-3-methyl-4-phenyl-1,2,4-triazole derivatives as a novel class of selective antagonists for the human vasopressin V(1A) receptor” (J Med Chem, 2002)
pKi: −log10 of the molar value.

Tests used:
[1] = Selectivity ratio of affinity at human Vasopressin V2 receptor to that of human Vasopressin V1a receptor.
Outline: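 Ratio of hV2 Ki to hV1A Ki, each from [3H]AVP displacement on membranes of CHO cells stably expressing the cloned human receptor (60 min, 25 °C, filtration read-out; Ki via Cheng–Prusoff using Scatchard Kd).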

[2] = molecular target: Vasopressin V2 receptor (Homo sapiens, UniProt P30518); assay: Binding affinity at cloned human Vasopressin V2 receptor stably expressed in CHO cells, using [3H]AVP as radioligand; format: cell-based
Outline: (§1)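 Membranes from CHO cells stably expressing cloned human receptor; [3H]AVP (0.5-1.0 nM) with graded test concentrations in 50 mM Tris-HCl pH 7.4, 10 mM MgCl2, 0.1% BSA, 60 min at 25 °C. Stopped with ice-cold Tris buffer, rapid GF/B filtration, scintillation counting. Nonspecific binding with 1 μM unlabeled AVP. Ki = IC50/(1+[L]/Kd); Kd from Scatchard: 0.39 nM (V1A), 1.21 nM (V2).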

[3] = molecular target: Vasopressin V1a receptor (Homo sapiens, UniProt P37288); assay: Binding affinity at cloned human Vasopressin V1a receptor stably expressed in CHO cells, using [3H]AVP as radioligand; format: cell-based
Outline: as §1, with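 “AVP.” for “AVP. Ki = IC50/(1+[L]/Kd); Kd from Scatchard: 0.39 nM (V1A), 1.21 nM (V2).”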

[4] = molecular target: Vasopressin V2 receptor (Rattus norvegicus, UniProt Q00788); assay: Binding affinity at Vasopressin V2 receptor, performed using [3H]AVP on rat kidney
Outline: (§2)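 [3H]AVP binding on plasma membranes prepared from rat liver (V1A) or rat kidney (V2). Ki from four to six independent experiments in duplicate, mean ± SEM; selectivity expressed as V2/V1A Ki ratio.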

[5] = molecular target: Vasopressin V2 receptor (Rattus norvegicus) (UniProt Q00788); assay: Selectivity ratio (Ki) of affinity at rat Vasopressin V2 receptor to that of rat Vasopressin V1a receptor; outline: as §2
[6] = molecular target: Vasopressin V1a receptor (Rattus norvegicus, UniProt P30560); assay: Binding affinity at Vasopressin V1a receptor, performed using [3H]AVP on rat liver; outline: as §2
Chain of Vasopressin V1a receptor (Rattus norvegicus, UniProt P30560) (P30560 whole entry): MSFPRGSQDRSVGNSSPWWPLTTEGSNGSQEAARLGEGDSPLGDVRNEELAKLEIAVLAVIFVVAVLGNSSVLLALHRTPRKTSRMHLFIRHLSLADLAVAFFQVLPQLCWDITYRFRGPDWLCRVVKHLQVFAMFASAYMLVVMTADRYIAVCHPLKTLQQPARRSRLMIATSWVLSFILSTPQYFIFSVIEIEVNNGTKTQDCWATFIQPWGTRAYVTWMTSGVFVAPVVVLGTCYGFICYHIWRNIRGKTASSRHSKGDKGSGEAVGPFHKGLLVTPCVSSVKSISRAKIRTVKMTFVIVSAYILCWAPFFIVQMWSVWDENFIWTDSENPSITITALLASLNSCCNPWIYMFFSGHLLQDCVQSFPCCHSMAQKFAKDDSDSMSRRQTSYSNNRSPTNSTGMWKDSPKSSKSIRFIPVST

Chain of Vasopressin V2 receptor (Homo sapiens, UniProt P30518) (P30518 whole entry): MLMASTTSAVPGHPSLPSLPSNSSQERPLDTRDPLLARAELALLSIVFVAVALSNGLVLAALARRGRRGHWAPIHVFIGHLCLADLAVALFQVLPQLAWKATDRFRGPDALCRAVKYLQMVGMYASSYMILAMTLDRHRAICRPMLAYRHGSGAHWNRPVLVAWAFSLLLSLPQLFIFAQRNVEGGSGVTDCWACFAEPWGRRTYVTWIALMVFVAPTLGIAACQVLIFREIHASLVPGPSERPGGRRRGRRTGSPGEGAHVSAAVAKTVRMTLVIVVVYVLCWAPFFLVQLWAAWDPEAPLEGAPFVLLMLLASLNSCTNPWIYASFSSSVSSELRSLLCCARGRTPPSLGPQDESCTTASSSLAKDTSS
Chain of Vasopressin V2 receptor (Rattus norvegicus, UniProt Q00788) (Q00788 whole entry): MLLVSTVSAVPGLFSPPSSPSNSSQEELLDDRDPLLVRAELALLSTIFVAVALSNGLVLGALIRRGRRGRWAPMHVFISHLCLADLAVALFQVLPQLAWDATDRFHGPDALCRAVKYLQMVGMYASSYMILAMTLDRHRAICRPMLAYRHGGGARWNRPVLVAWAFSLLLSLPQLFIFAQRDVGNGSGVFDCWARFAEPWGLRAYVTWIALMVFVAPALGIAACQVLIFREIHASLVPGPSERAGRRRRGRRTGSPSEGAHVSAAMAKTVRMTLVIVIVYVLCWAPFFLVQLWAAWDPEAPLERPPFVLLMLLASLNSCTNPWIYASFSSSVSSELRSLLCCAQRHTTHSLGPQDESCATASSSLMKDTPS
Chain of Vasopressin V2 receptor (Rattus norvegicus) (Q00788 whole entry): as above
Chain of Vasopressin V1a receptor (Homo sapiens, UniProt P37288) (P37288 whole entry): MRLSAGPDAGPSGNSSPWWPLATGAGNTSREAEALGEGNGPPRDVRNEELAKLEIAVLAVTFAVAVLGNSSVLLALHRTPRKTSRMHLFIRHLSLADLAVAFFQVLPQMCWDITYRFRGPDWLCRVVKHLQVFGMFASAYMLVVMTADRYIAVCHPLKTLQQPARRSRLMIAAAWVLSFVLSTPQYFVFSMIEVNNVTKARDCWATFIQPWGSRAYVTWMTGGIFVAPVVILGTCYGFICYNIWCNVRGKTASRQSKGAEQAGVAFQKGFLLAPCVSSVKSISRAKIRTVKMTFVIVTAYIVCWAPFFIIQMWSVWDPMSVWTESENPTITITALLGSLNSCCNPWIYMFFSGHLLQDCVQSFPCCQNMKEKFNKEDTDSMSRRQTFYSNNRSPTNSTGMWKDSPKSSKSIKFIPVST

Row | Structure (SMILES) | Ratio [1] | pKi [2] | pKi [3] | pKi [4] | Ratio [5] | pKi [6]
1 | Cc1nnc(-c2ccc(-c3ccccc3)cc2)n1-c1ccccc1OCCCCCCCN1CCN(C)CC1 | 550 | 5.61 | 8.35 | – | – | –
2 | Cc1nnc(-c2ccc(-c3ccccc3)cc2)n1-c1ccccc1OCCC1CCNCC1 | 150 | 5.09 | 7.26 | – | – | –
3 | Cc1nnc(-c2ccc(-c3ccccc3)cc2)n1-c1ccccc1OCCCCCCN1CCCCC1 | 500 | 5.16 | 7.86 | – | – | –
4 | Cc1nnc(-c2ccc(-c3ccccc3)cc2)n1-c1cccc(OCCCCCCN2CCN(C)CC2)c1 | – | – | 6.67 | – | – | –
5 | Cc1nnc(-c2ccc(-c3ccccc3)cc2)n1-c1ccccc1OCCCCN1CCN(C)CC1 | 360 | 4.99 | 7.54 | – | – | –
6 | CC(=O)NCCCOc1ccc(C(=O)N2CCC(N3C(=O)CCc4ccccc43)CC2)cc1 | – | < 5.00 | < 5.00 | < 5.00 | > 430 | –
7 | COc1ccc(S(=O)(=O)N2c3ccc(Cl)cc3[C@](O)(c3ccccc3Cl)[C@@H]2C(=O)N2CCC[C@H]2C(N)=O)cc1OC [RELCOVAPTAN] | – | 6.75 | – | 6.55 | – | –
8 | Cc1cccc(OCCCCCCN2CCN(C)CC2)c1-n1c(C)nnc1-c1ccc(-c2ccccc2)cc1 | 9900 | 4.84 | 8.84 | 4.93 | 110 | 6.99
9 | Cc1nnc(-c2ccc(-c3ccccc3)cc2)n1-c1ccccc1OCCCCCCCCN1CCN(C)CC1 | 670 | 5.05 | 7.88 | – | – | –
10 | Cc1cccc(OCc2ccc(C(=O)N3CCN(C)CC3)cc2)c1-n1c(C)nnc1-c1ccc(-c2ccccc2)cc1 | 1100 | 5.07 | 8.09 | – | – | –
11 | Cc1nnc(-c2ccc(-c3ccccc3)cc2)n1-c1ccccc1OCCCCCCn1ccnc1 | 1200 | 4.95 | 8.04 | – | – | –
12 | Cc1cccc(OCc2ccc(C(=O)N3CCC(N4CCCCC4)CC3)cc2)c1-n1c(C)nnc1-c1ccc(-c2ccccc2)cc1 | 1900 | 5.72 | 9.00 | 5.74 | 57 | 7.49
13 | Cc1nnc(-c2ccc(-c3ccccc3)cc2)n1-c1ccccc1OCCCCC1CCNCC1 | 2100 | 5.35 | 8.67 | – | – | –
14 | COc1ccccc1-n1c(C)nnc1-c1ccc(-c2ccccc2)cc1 | 21 | 5.61 | 6.92 | – | – | –
15 | Cc1nnc(-c2ccc(-c3ccccc3)cc2)n1-c1ccccc1OCCCC1CCNCC1 | 940 | 5.13 | 8.11 | – | – | –
16 | Cc1nnc(-c2ccc(-c3ccccc3)cc2)n1-c1ccccc1OCCCCCCN1CCC(N2CCCCC2)CC1 | 930 | 6.01 | 8.98 | 6.00 | 100 | 8.01
17 | Cc1nnc(-c2ccc(-c3ccccc3)cc2)n1-c1ccccc1OCCCCCCCCCCN1CCN(C)CC1 | 360 | 4.84 | 7.40 | – | – | –
18 | Cc1nnc(-c2ccc(-c3ccccc3)cc2)n1-c1ccccc1OCCCCCC(=O)N1CCN(C)CC1 | 730 | 5.18 | 8.04 | – | – | –
19 | CN(C)C1CCN(C(=O)/C=C2/c3ccccc3N(C(=O)c3ccc(NC(=O)c4ccccc4-c4ccccc4)cc3)CCC2(F)F)CC1 | 1.9 | 8.92 | 9.21 | 9.11 | 4.8 | 9.80
20 | Cc1nnc(-c2ccc(-c3ccccc3)cc2)n1-c1ccc(OCCCCCCN2CCN(C)CC2)cc1 | – | – | < 5.00 | – | – | –
21 | Cc1nnc(-c2ccc(-c3ccccc3)cc2)n1-c1ccccc1OCCCN1CCN(C)CC1 | 270 | 4.99 | 7.42 | – | – | –
22 | Cc1nnc(-c2ccc(-c3ccccc3)cc2)n1-c1ccccc1OCCCCCN1CCN(C)CC1 | 1200 | 5.31 | 8.39 | – | – | –
23 | Cc1nnc(-c2ccc(-c3ccccc3)cc2)n1-c1ccccc1OCCCCCCN1CCN(C)CC1 | 1700 | 5.75 | 8.98 | 5.91 | 72 | 7.76
24 | Cc1nnc(-c2ccc(-c3ccccc3)cc2)n1-c1ccccc1OCc1ccc(C(=O)N2CCN(C)CC2)cc1 | 190 | 6.23 | 8.52 | 6.44 | 5.8 | 7.20
